Source: PubChem (several laboratories)
An excerpt weighted towards active compounds, which were near 1.6% of everything screened.
MT1-MMP act inh: blocks activation of human MT1-MMP; P50281; HT1080 RFP-PRO-GFP cells, GFP/RFP ratio fluorescence, overnight; percent of plate control window, DMSO zero; GFP/RFP ratio change, % at 20 µM; hit rate 0.061% among 360,000; AID 651647;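 active = GFP/RFP ratio change of at least 30% with cell ATP level not reduced by more than half and red fluorescence within 50% of control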
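Assay system: HT1080 cells carrying an RFP-PRO-GFP reporter | Dosing: Single dose of 20 µM compound, 1% DMSO final | Incubation: Cells overnight before dosing, compound overnight, 37 °C, 5% CO2 | Evaluation: GFP/RFP fluorescence ratio | Control set: DMSO and RFP-L50D-GFP cell wells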
Arrestin-AP2 inh: blocks beta-arrestin peptide binding to AP2 adaptin | FITC-arrestin peptide / GST-AP2 beads, flow cytometry; AP2 beta2 appendage carries R879A mutation | hit rate 0.31% among 340,000 | inhibition, % at 10 µM | AID 504490;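 active = inhibition above a set limit, near 3 SD of compounds lacking own fluorescence, cut at about 54% in these data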;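 also: plate controls were DMSO wells for no effect and 5 µM unlabelled arrestin peptide for full effect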
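System: GST-AP2 R879A glutathione beads | Also added: FITC-arrestin peptide, 50 nM | Times: 12 min plus 1 h, RT | Signal: Bead flow cytometry, FITC channel | Buffer or medium: PBS with 0.05% Tween 20 and 0.1% BSA | Read-out basis: Percent drop in bead-associated FITC signal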
Rin1 Abl inh: inhibitors of human Rin1-Abl protein interaction; P00519+Q13671; TR-FRET Rin1/Abl binding, biochemical; inhibition, % at 7.35 µM; hit rate 0.4% among 360,000; in the data active = inhibition above about 5%, passing the limit was not always enough
SKN-1 block: blocks SKN-1 activity in C. elegans; inhibition, % at 21.8 µM; AID 624304; hit rate 0.49% among 360,000; C. elegans VP596 Pgst-4::GFP/RFP ratio, acrylamide-induced, 24 h;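 active = interference check ratio from 0.5 to 1.5 plus GFP to RFP signal ratio inhibition reaching or exceeding a fixed threshold, cut at about 30% in these data, passing the limit was not always enough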
Tb MetRS inh: blocks T. brucei methionyl-tRNA synthetase activity. AID 624268. hit rate 0.4% among 360,000. purified T. brucei MetRS, ATP depletion, Kinase-Glo luminescence. inhibition, % at 11.9 µM;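 active = inhibition above a per-plate cutoff of the control wells' mean inhibition plus 3 SD, cut at about 5.5% in these data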;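 also: 0% = DMSO wells median and 100% = median of wells with control inhibitor compound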
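Dosing: 11.9 µM single point; system: parasite MetRS enzyme; technique: luminescence of leftover ATP; times: 15 min enzyme-compound preincubation, 2 h reaction, 10 min detection, 25 °C; replicates: each compound tested once; read-out basis: percent inhibition relative to median high and low control wells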
Arr-AP2 CP1: human beta-arrestin and AP2 interaction inhibition, cherry pick | shares compounds with Arrestin-AP2 inh | GST-AP2 beads, FITC arrestin peptide binding, flow cytometry; GST-fused beta2-adaptin appendage, R879A mutant | inhibition, % at 10 µM | hit rate 2% among 1,300;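 active = inhibition above a set limit, roughly 3 SD of non-fluorescent compound noise, cut at about 38% in these data; inactive = inhibition at or below that limit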;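 also: loss of bead fluorescence from 50 nM FITC arrestin peptide bound to appendage; 0% = negative control wells and 100% = excess unlabelled arrestin peptide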
GST-FITC bead: counter-screen for beta-arrestin AP2 inhibitors: GST-GSH bead binding. hit rate 2% among 1,300. shares compounds with Arrestin-AP2 inh. GST-fluorescein binding to GSH beads, fluorescence. inhibition, % at 10 µM. AID 588338;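 active = inhibition above 50%, about 3 SD of the inhibition seen with non-fluorescent compounds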;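 also: fluorescein maleimide labelled GST captured on 4 micron glutathione beads; higher means more loss of bead fluorescence from quenching or blocked binding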
An asterisk follows results filed as active; . = not tested or not shown.

SMILES	MT1-MMP act inh	Arrestin-AP2 inh	Rin1 Abl inh	SKN-1 block	Tb MetRS inh	Arr-AP2 CP1	GST-FITC bead
COc1cc2c(cc1NC(=O)Cc1ccc(C)cc1)oc1ccccc12	-3	5	-4	10	0	4	-3
Cc1cc(NC(=O)c2cnn3c(C(F)(F)F)cc(-c4ccccc4)nc23)no1	2	0	-2	7	0	3	-17
COC(=O)c1c(NC(=O)CN2C(=O)NC3(CCC(C(C)(C)C)CC3)C2=O)sc2c1CCCCC2 (stereo not given)	-4	32	-3	7	-1	.	.
COC(=O)C[C@@H]1OC[C@H](C(C)C)N1S(=O)(=O)c1ccc(C)cc1	-4	.	.	0	0	.	.
COc1cccc(CN(C)C(=O)C2CCC(=O)N(Cc3cccc(F)c3)C2)c1 (stereo not given)	0	42	6	-3	0	-2	-1
O=C(CCn1nc(-c2ccc(Cl)cc2)ccc1=O)NCc1ccccn1	1	79*	1	-9	0	-1	-6
COc1cc2c(cc1NC(=O)CSCC(=O)O)oc1ccccc12	2	-2	-2	-15	0	.	.
COc1ccc(NC(=O)Nc2cnccn2)cc1	9	-16	2	-4	0	9	3
CCn1c(=O)n(CC)c2cc(N3CCCC3)c(NC(=O)c3ccccc3F)cc21	3	7	4	5	-1	-2	-8
CCOC(=O)C1=C(COC(=O)CCOc2ccccc2C)NC(=O)NC1C (stereo not given)	1	1	0	7	-1	-10	-8
CCOc1cc(/C=C2\SC(N)=NC2=O)ccc1O	-1	61*	-3	-2	-1	-6	-1
CCOc1cccc(OCCCNCCCOC)c1	1	93*	-3	-1	0	4	-6
COc1ccccc1CNC(=O)COC(=O)c1c(C)nn(-c2ccccc2)c1Cl	-2	67*	1	-3	1	-13	-2
CC(=O)N1CCN(c2ccc(NC(=O)c3ccc(OCc4ccccc4)cc3)cc2)CC1	8	100*	4	11	-1	-12	-8
COc1ccc(S(=O)(=O)NCC2CCCN(Cc3cccc(C(C)=O)c3)C2)cc1 (stereo not given)	-4	62*	-3	-22	0	5	-1
O=C(Nc1cccnc1Cl)c1noc2c1CCc1ccccc1-2	0	55*	-1	-1	-1	10	-16
CC(=O)/C(=N\Nc1ccccc1)Sc1nnc(-c2ccccc2)n1-c1ccccc1	0	91*	-4	9	0	8	5
Nc1ccccc1SCc1csc(-c2ccc(Cl)cc2)n1	-2	8	-2	6	0	.	.
COc1ccc(S(=O)(=O)Nc2cccc(-c3ccc(N4CCCCCC4)nn3)c2)c(OC)c1	-4	-10	3	-3	1	.	.
Cc1cc2nc(-c3ccccc3)c(CC(C)(C)C)n2c(C)c1Br	-1	.	3	-4	0	.	.
O=C(O)c1ccc(CN2C[C@@H](CO)O[C@@H](n3cnc4c(NCc5ccc(F)cc5)ncnc43)C2)cc1	1	.	-1	20	0	.	.
O=C(CC[C@H]1O[C@@H](n2cnc3c(NC(=O)c4ccccc4)ncnc32)[C@H](O)[C@@H]1O)NCc1ccc(OC(F)(F)F)cc1	3	.	4	-4	-1	.	.
CN(CC(=O)NCCc1ccc(S(N)(=O)=O)cc1)S(=O)(=O)c1cccc2nsnc12	-3	80*	1	2	-1	-1	-10
CC12CCC(=O)N1C(C(=O)Nc1ccc(Cl)c(Cl)c1)CS2 (stereo not given)	9	-4	0	0	0	.	.
CCOc1ccccc1N1CCN(C(=O)CC(C)(C)C)CC1	0	55*	6	-4	-1	5	-6
SMILES	MT1-MMP act inh	Arrestin-AP2 inh	Rin1 Abl inh	SKN-1 block	Tb MetRS inh	Arr-AP2 CP1	GST-FITC bead
CC1=C(C(=O)N2CCCCCC2)CC(CC(=O)NCC2CCCCC2)C(=O)N1Cc1ccc(F)cc1 (stereo not given)	16	.	.	-1	-1	.	.
CCCCc1c(-c2ccccc2F)ncn1CCc1ccccc1OC	-8	.	.	13	0	.	.
COc1ccccc1C=NN=C(NN=Cc1ccccc1OC)NN=Cc1ccccc1OC	-9	12	4	-10	0	.	.
CCCCn1c(OC(=S)N(CC)CC)cc(C)nc1=S	7	.	-1	5	-1	.	.
Cc1ccc(Cl)cc1NC(=O)COC(=O)c1ccc(CN2CCCC2=O)cc1	25	-5	0	5	0	.	.
CC1(C(=O)NCC2CCOCC2)Cc2c(-c3cccc(C(F)(F)F)c3)ccnc2O1 (stereo not given)	0	.	1	-15	0	.	.
CCN(CC)S(=O)(=O)c1ccc(C(=O)Nc2ccc(Cc3ccncc3)cc2)cc1	-3	56*	-1	-12	-1	7	-6
O=C1CC(SCc2nc3ccccc3[nH]2)C(=O)N1c1ccc(F)cc1 (stereo not given)	-4	1	-1	6	2	.	.
COc1ccc(F)cc1CN1CCN(C(=O)CCC(=O)Nc2nnc(CC(C)C)s2)CC1	1	54*	4	8	-1	8	-5
CC1CCN(C(=O)c2cc(S(=O)(=O)N3CCOCC3)ccc2N2CCCC2)CC1	5	26	-3	2	0	1	-7
COC(=O)c1cc(O)cc(OC)c1C(=O)c1c(O)cc(C)cc1O	5	6	1	-11	-3	.	.
Cc1cc(C)cc(NC(=O)c2cccc3c2C(=O)N(C2CCCCC2)C3)c1	-2	62*	-3	-2	0	4	8
Nc1cc2c(cc1Br)-c1ccccc1C2=NO	-9	-1	1	11	-1	.	.
COc1cc(NC(=O)Cn2c(=O)n(CC3CCCO3)c(=O)c3cc(OC)c(OC)cc32)cc(OC)c1 (stereo not given)	-1	2	1	-10	0	.	.
Nc1c(C(=O)NC2CC2)sc2nc3c(c(-c4ccco4)c12)CC/C3=C/c1ccco1	-1	55*	13*	10	1	35	22
CCOC(=O)C1CCN(c2cc3c(cc2NC(=O)c2ccc(OC)c(OC)c2)n(C)c(=O)n3C)CC1	3	28	3	5	0	6	-8
Fc1cccc(F)c1/C=N/Nc1ccccn1	-2	55*	-5	1	-1	-4	-2
CCN(CC)C(=O)Oc1ccc(Cl)c2ccccc12	4	5	3	16	-1	.	.
Cc1ccc2nc(-c3ccccc3)c(Cc3ccccc3C(F)(F)F)n2c1	-5	.	0	32	0	.	.
COc1ccc(CC(=O)N2CCC(n3nccc3NC(=O)C3CCOC3)CC2)cc1 (stereo not given)	3	64*	0	-2	-1	-13	7
